DDE Tn6 FP inh = inhibitors of Tn6 peptide binding to human fibrin DD(E); P02675; Fibrin DD(E) TRITC-Tn6 fluorescence polarization displacement; inhibition, % at 8.3 µM; 370,000 compounds, 0.21% hits; AID 720509;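 active means inhibition above a per-campaign cutoff: mean of compounds within control limits plus 3 SD, cut at about 15% in these data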;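 further: 0% = median of all compound wells on the plate and 100% = blocking peptide control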
Target sequence (P02675 whole entry, looked up): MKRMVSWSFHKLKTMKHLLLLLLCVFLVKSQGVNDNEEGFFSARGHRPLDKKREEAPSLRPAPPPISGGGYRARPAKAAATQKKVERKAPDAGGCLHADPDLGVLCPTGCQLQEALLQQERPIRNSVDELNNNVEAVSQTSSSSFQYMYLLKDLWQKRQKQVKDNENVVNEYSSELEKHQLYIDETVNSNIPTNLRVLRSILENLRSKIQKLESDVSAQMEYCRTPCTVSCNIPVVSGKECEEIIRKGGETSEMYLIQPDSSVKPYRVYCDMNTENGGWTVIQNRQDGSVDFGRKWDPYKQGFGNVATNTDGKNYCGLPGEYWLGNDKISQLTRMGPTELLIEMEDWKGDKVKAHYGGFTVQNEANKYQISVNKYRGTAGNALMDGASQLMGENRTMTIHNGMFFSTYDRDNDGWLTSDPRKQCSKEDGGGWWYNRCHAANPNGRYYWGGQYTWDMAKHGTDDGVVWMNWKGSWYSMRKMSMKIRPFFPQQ
CRFBP-R2 agonist = agonists of human CRF-binding protein/CRF-R2 receptor complex | HEK293 CRF-R2/CRF-BP, calcium dye fluorescence (FLIPR); percent of saturating CRF peptide response | activation, % at 13.2 µM | 350,000 compounds, 0.46% hits;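 active means activation of at least 50%, plus an integration ratio under a set limit after plate pattern correction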;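 further: plate controls were neutral control wells without compound for no effect and CRF at EC100 for full effect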
CRFBP-R2 block = blocks CRF-induced signaling of the CRF-BP/CRF-R2 complex. HEK293 CRF-R2/CRF-BP, CRF-induced calcium fluorescence. inhibition, % at 11.8 µM. 350,000 compounds, 0.59% hits;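 active means inhibition of the ligand-induced calcium signal above about 50% at the single tested concentration, limit read from the data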
Tn7 DDE FP = DD(E)-Tn7 binding inhibition, primary FP screen | P02675 | FP displacement of FITC-Tn7 peptide from fibrin DD(E); 0% = median of compound wells per plate | inhibition, % at 8.3 µM | 370,000 compounds, 0.13% hits;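 active means inhibition above the mean of compounds falling within the control limits plus 3 SD of them, cut at about 14% in these data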;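 further: 0% = plate median of compound wells and 100% = 10 µM Aha-Tn7 peptide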
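Assay system: Human fibrin DD(E) protein | Medium: Tris buffer with calcium and detergent, pH 7.8 | Reagent: 0.1 µM fluorescent Tn7 | Compound dosing: Single point at 8.3 µM | Times: 10 min preincubation, 3 h with tracer, room temperature | Detection: Fluorescence polarization of the labelled Tn7 tracer | Controls: Aha-Tn7 high control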
Active calls of the source: *; . = no result given. This is a sample that favours compounds with a hit; in the whole collection about 1.2% have one here.

SMILES	DDE Tn6 FP inh	CRFBP-R2 agonist	CRFBP-R2 block	Tn7 DDE FP
CCC(CC)C1=NN2C(=N)/C(=C\c3cc(C)n(-c4cccc(C)c4)c3C)C(=O)N=C2S1	7	87*	-64	1
c1ccc(-c2nc3nonc3nc2-c2ccccc2)cc1	-6	-1	54*	-5
COc1ccc(C2C3=C(CC(C)(C)CC3=O)Nc3c2c(=O)n(C)c(=O)n3C)cc1OC (stereo not drawn)	-1	2	113*	-1
Cc1nc(N)sc1-c1csc(Nc2ccccc2)n1	-5	-2	79*	1
CN(CCCOC(=O)c1occ2ccccc12)C1CN(Cc2cn(Cc3ccccc3Cl)nn2)S(=O)(=O)C1 (stereo not drawn)	2	.	.	0
CCOCCCN(CC(=O)NC1CCCC1)C(=O)C(=O)Nc1ccc2c(c1)OCCO2	1	0	97*	5
CN(c1ccccc1)c1ccc(/C=C(\CCC(=O)O)c2nc3ccccc3s2)cc1[N+](=O)[O-]	-3	-2	52*	5
CC1=C[C@]2(C[N+](Cc3ccccc3)=C(N)N2)n2c(=O)n(-c3ccccc3)c(=O)n2C1	5	.	.	2
CCN(CC)C(=O)CC[C@H]1CC[C@]2(CCCN(S(=O)(=O)c3ccccc3)C2)O1	-1	.	.	4
COc1ccc(/C=C2\SC(=S)N(CCC(=O)Nc3ccccc3C(=O)O)C2=O)cc1	-1	0	16	-1
COc1ccc(NC(=O)CN(C)C(=O)C2=COCCO2)cc1	-2	2	107*	1
O=C(Cc1ccccc1Cl)Nc1ccc(S(=O)(=O)Nc2nccs2)cc1	-4	-1	1	-3
CCOC(=O)N1C(=O)C[C@](Sc2ccc(OC)cc2)(C(=O)N2CCN(C(C)=O)CC2)[C@H]1c1ccc(OC)cc1	-2	.	.	-6
COc1ccc2oc(C(=O)NCCC(C)C)c(C)c2c1	3	1	79*	-1
O=C(O)C1C2C=CC(O2)C1C(=O)Nc1ccc(S(=O)(=O)Nc2ccccc2)cc1 (stereo not drawn)	2	0	54*	2
NC(=O)C1CCN(c2nc(-c3ccc(OCc4ccccc4)cc3)cs2)CC1	-2	.	.	1
O=C(OCCN1C(=O)c2cccc3c(N4CCOCC4)ccc(c23)C1=O)c1ccc(Cl)cc1Cl	-5	176*	-161	4
Cn1c(CCNC(=O)c2ccco2)nc2cc(NC(=O)c3ccco3)ccc21	-4	0	108*	-5
C[C@@H]1CN(C(=O)OC(C)(C)C)CCN1c1ccc(Br)c(C#N)c1	9	.	.	3
CCN(CC)c1ccc2cc(-c3nc4ccccc4n3C)c(=O)oc2c1	4	248*	-239	1
Cn1c(=O)n(Cc2ccccc2Cl)c2ccccc21	4	0	53*	-2
O=C(COC(=O)c1cc(Br)ccc1O)NC1CCCCCC1	2	-1	8	-5
CCNC(=O)N(C)[C@H]1C[C@H]2c3[nH]c4c(-c5cccc(C)c5)cccc4c3CCN2C[C@H]1[C@H](C)O	3	.	.	-4
O=C(C1=NN(c2ccccc2)C2C(=O)N(c3ccccc3)C(=O)C12)c1ccccc1 (stereo not drawn)	-5	68*	-79	-5
C#CCNC(=O)C[C@H]1C(=O)N(CCc2ccc(Cl)cc2)C2=CCCC[C@@]21C(=O)OCC	8	.	.	7
SMILES	DDE Tn6 FP inh	CRFBP-R2 agonist	CRFBP-R2 block	Tn7 DDE FP
CCc1nonc1NC(=O)c1oc2ccccc2c1C	4	-1	0	4
CN(C(=O)[C@@H]1CC=C[C@@H]2CCN(C3CCCCC3)C(=O)[C@@H]21)c1ccccc1	-6	.	.	3
O=C(Nc1ccccn1)C1CCN(S(=O)(=O)c2ccc3ccccc3c2)CC1	-4	0	59*	0
CCn1c(SCC(=O)N(C)c2ccccc2)nc2c([nH]c3ccccc32)c1=O	0	0	-15	-2
CC(=O)Nc1c2c3c(cccc3n(C)c1=O)C(=O)c1ccccc1-2	3	4	-1	0
Cc1cc(C)cc(C(=O)OCCN(C)C2CN(Cc3cn(Cc4cccc(F)c4)nn3)S(=O)(=O)C2)c1 (stereo not drawn)	-5	.	.	0
Cc1ccccc1CN1CCCCC(NC(=O)c2ccc(-c3ccccc3)cc2)C1=O (stereo not drawn)	-10	.	.	2
O=C(C1CCN(C2CCN(CC3CC=CCC3)CC2)CC1)N1CCOCC1 (stereo not drawn)	-6	1	86*	-4
COc1ccccc1N(CC(=O)N1CCCCC1C)S(=O)(=O)c1ccc(Cl)cc1 (stereo not drawn)	3	55*	-11	2
O=C(COc1ccccc1)NCc1ccco1	0	4	65*	7
Cc1ccc2nc(NCC(=O)O)nc(-c3ccccc3)c2c1	0	-2	0	0
CC1(C)Cc2c(C#N)c(NCC3CCCO3)nc(-c3ccco3)c2CO1 (stereo not drawn)	-1	1	104*	0
CCOC(=O)c1c(NC(=O)CC(C)C)sc(C(C)=O)c1C	6	-1	-26	-3
CCc1ccc(NC(=O)CSc2nc(N)c(NC(=O)c3ccc(F)c(F)c3)c(=O)[nH]2)cc1	2	0	52*	-4
Cc1ccccc1-n1c(CSC(=N)N)nc2ccccc2c1=O	1	0	52*	2
O=C(Nc1ccc2ccccc2c1)C1CC2CCC1C2 (stereo not drawn)	-5	.	.	4
O=CN/N=C/c1c(O)ccc2ccccc12	1	88*	-62	-1
COc1cc(/C=C2\SC(=S)N(C(C(=O)O)c3ccccc3)C2=O)ccc1O (stereo not drawn)	-1	53*	-51	-11
COC(=O)c1sc(-c2ccc(C(C)(C)C)cc2)cc1NC(=O)c1ccccc1C(=O)O	5	3	19	12
Cc1ccc2c(nc3s/c(=C\c4ccc(-c5ccccc5C(=O)O)o4)c(=O)n32)c1C	-5	126*	-77	-2
COC(=O)C12C=C3CC(C)=C3C(=O)N1Cc1[nH]c3ccccc3c1C2 (stereo not drawn)	5	.	.	-5
O=C(Nc1ncc(Cc2ccc(Cl)cc2Cl)s1)c1ccc([N+](=O)[O-])cc1	5	74*	-172	-8
Cc1cn2c(N)c(C=C3C=C(Cl)C(=O)C(Cl)=C3)c(=O)nc2s1	-8	117*	-131	1
CCCn1c(N)c(C(=O)COC(=O)COc2ccc(Cl)c(C)c2)c(=O)n(C)c1=O	3	7	-10	-9
CCOC(=O)N1CCN(C(=O)C[C@H]2C[C@@]3(C(=O)OC)C(=C[C@H](C(C)C)O[C@@H]3C3CC3)N(Cc3cccc4ccccc34)C2=O)CC1	-1	.	.	1
NC1(C(=O)O)CSSC1	1	-2	12	3
Cc1ccc2oc(=O)c(/C=C(\O)c3ccco3)nc2c1	-4	147*	-54	1
Cc1ccc(NN2C(=O)C=C(c3ccc(Cl)cc3)C2=O)cc1	5	61*	-68	-6
O=C1CC(c2ccccc2)SC(N(c2ccccc2)c2ccccc2)=N1 (stereo not drawn)	-3	-3	56*	3

High-throughput results from PubChem.
